Laboratory results published in ChEMBL document CHEMBL4613238, “Synthesis and biological activity of thieno[3,2-d]pyrimidines as potent JAK3 inhibitors for the treatment of idiopathic pulmonary fibrosis” (Bioorg Med Chem, 2020).
Activity calls are given as the source filed them. The calls are words filed in the database; no cut-off is given here.

Experiments:
Mus musculus [1] = assay: Antifibrotic activity against bleomycin-induced pulmonary fibrosis C57BL/6J mouse model assessed as reduction in IL6 expression in plasma at 120 mg/kg, po administered via gavage qd for 14 days at 3 days post bleomycin challenge by FACSCalibur flow cytometry; type: functional, organism-based
Summary of the method: (§1)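 Female C57BL/6J mice (5‒6 weeks, 20‒25 g) were given 33 μg bleomycin intratracheally in saline under isoflurane. From day 3 they received oral gavage once daily for 14 days, with saline containing 1.4% DMSO as vehicle; n=8 per group. Vena cava blood was heparinized and spun at 3000 rpm for 10 min, and plasma was stored at −20 °C. IL-6, IL-17A and TNF-α were measured by flow cytometry; mean ± SEM.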

Mus musculus [2] = assay: Antifibrotic activity against bleomycin-induced pulmonary fibrosis C57BL/6J mouse model assessed as reduction in IL17A expression in plasma at 120 mg/kg, po administered via gavage qd for 14 days at 3 days post bleomycin challenge by FACSCalibur flow cytometry; type: functional, organism-based; summary of the method: as §1
Mus musculus [3] = assay: Antifibrotic activity against bleomycin-induced pulmonary fibrosis C57BL/6J mouse model assessed as reduction in lung coefficient at 120 mg/kg, po administered via gavage qd for 14 days at 3 days post bleomycin challenge; type: functional, organism-based
Summary of the method: (§2)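 Bleomycin was given intratracheally (33 μg) to female C57BL/6J mice, 5‒6 weeks old. Daily oral gavage followed for 14 days from day 3, with 1.4% DMSO saline vehicle; n=8 per group. Fresh lungs were weighed and lung index was calculated as lung weight/body weight × 100.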

Mus musculus [4] = assay: Antifibrotic activity against bleomycin-induced pulmonary fibrosis C57BL/6J mouse model assessed as reduction in TNF-alpha expression in plasma at 120 mg/kg, po administered via gavage qd for 14 days at 3 days post bleomycin challenge by FACSCalibur flow cytometry; type: functional, organism-based; summary of the method: as §1
Mus musculus [5] = assay: Antifibrotic activity against bleomycin-induced pulmonary fibrosis C57BL/6J mouse model assessed as reduction in alveolar septal swelling at 120 mg/kg, po administered via gavage qd for 14 days at 3 days post bleomycin challenge by hematoxylin and eosin staining based light microscopic analysis; type: functional, organism-based
Summary of the method: (§3)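 Intratracheal bleomycin (33 μg) was given to female C57BL/6J mice. Oral gavage started 3 days later and continued once daily for 14 days, with 1.4% DMSO saline as vehicle; n=8. Lungs were formalin-fixed for 24 h and paraffin-embedded. 5 μm sections were H&E-stained and examined by light microscopy at 200×.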

Mus musculus [6] = assay: Antifibrotic activity against bleomycin-induced pulmonary fibrosis C57BL/6J mouse model assessed as reduction in oxidative stress by measuring reduction in MDA level in plasma at 120 mg/kg, po administered via gavage qd for 14 days at 3 days post bleomycin challenge; type: functional, organism-based
Summary of the method: (§4)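 After 33 μg intratracheal bleomycin, female C57BL/6J mice were gavaged once daily for 14 days from day 3 (vehicle saline, 1.4% DMSO; n=8). MDA was measured in heparinized plasma with a kit by absorbance at 532 nm; mean ± SEM.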

Mus musculus [7] = assay: Antifibrotic activity against bleomycin-induced pulmonary fibrosis C57BL/6J mouse model assessed as reduction in IL6 expression in plasma at 30 to 60 mg/kg, po administered via gavage qd for 14 days at 3 days post bleomycin challenge by FACSCalibur flow cytometry; type: functional, organism-based; summary of the method: as §1
Mus musculus [8] = assay: Antifibrotic activity against bleomycin-induced pulmonary fibrosis C57BL/6J mouse model assessed as reduction in lung coefficient at 30 to 60 mg/kg, po administered via gavage qd for 14 days at 3 days post bleomycin challenge; type: functional, organism-based; summary of the method: as §2
Mus musculus [9] = assay: Antifibrotic activity against bleomycin-induced pulmonary fibrosis C57BL/6J mouse model assessed as reduction in collagen deposition by measuring hydroxyproline content in lungs at 60 mg/kg, po administered via gavage qd for 14 days at 3 days post bleomycin challenge by hydroxyproline assay; type: functional, organism-based
Summary of the method: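 Bleomycin model in female C57BL/6J mice: 33 μg intratracheal, then daily oral dosing for 14 days beginning on day 3, vehicle saline with 1.4% DMSO, n=8. Lungs were perfused with saline and lavaged with PBS/1 mM EDTA. The left lobe was assayed for hydroxyproline with a kit by absorbance at 550 nm; mean ± SEM.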

Mus musculus [10] = assay: Antifibrotic activity against bleomycin-induced pulmonary fibrosis C57BL/6J mouse model assessed as reduction in IL17A expression in plasma at 30 to 60 mg/kg, po administered via gavage qd for 14 days at 3 days post bleomycin challenge by FACSCalibur flow cytometry; type: functional, organism-based; summary of the method: as §1
Mus musculus [11] = assay: Antifibrotic activity against bleomycin-induced pulmonary fibrosis C57BL/6J mouse model assessed as reduction in oxidative stress by measuring reduction in MDA level in plasma at 60 mg/kg, po administered via gavage qd for 14 days at 3 days post bleomycin challenge; type: functional, organism-based; summary of the method: as §4
Mus musculus [12] = assay: Antifibrotic activity against bleomycin-induced pulmonary fibrosis C57BL/6J mouse model assessed as reduction in alveolar septal swelling at 60 mg/kg, po administered via gavage qd for 14 days at 3 days post bleomycin challenge by hematoxylin and eosin staining based light microscopic analysis; type: functional, organism-based; summary of the method: as §3
Mus musculus [13] = assay: Antifibrotic activity against bleomycin-induced pulmonary fibrosis C57BL/6J mouse model assessed as reduction in TNF-alpha expression in plasma at 30 to 60 mg/kg, po administered via gavage qd for 14 days at 3 days post bleomycin challenge by FACSCalibur flow cytometry; type: functional, organism-based; summary of the method: as §1
[14] = Cytotoxicity against human NHBE cells assessed as reduction in cell viability by CCK8 assay; type: cell-based
Summary of the method: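 Human bronchial epithelial (HBE) cells were tested for growth inhibition by CCK-8 assay. IC50 values are means of three separate experiments.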

[15] = target: Tyrosine-protein kinase BTK (Homo sapiens, UniProt Q06187); assay: Inhibition of BTK (unknown origin) by ADP-Glo kinase assay
Sequence of Tyrosine-protein kinase BTK (Q06187 whole entry): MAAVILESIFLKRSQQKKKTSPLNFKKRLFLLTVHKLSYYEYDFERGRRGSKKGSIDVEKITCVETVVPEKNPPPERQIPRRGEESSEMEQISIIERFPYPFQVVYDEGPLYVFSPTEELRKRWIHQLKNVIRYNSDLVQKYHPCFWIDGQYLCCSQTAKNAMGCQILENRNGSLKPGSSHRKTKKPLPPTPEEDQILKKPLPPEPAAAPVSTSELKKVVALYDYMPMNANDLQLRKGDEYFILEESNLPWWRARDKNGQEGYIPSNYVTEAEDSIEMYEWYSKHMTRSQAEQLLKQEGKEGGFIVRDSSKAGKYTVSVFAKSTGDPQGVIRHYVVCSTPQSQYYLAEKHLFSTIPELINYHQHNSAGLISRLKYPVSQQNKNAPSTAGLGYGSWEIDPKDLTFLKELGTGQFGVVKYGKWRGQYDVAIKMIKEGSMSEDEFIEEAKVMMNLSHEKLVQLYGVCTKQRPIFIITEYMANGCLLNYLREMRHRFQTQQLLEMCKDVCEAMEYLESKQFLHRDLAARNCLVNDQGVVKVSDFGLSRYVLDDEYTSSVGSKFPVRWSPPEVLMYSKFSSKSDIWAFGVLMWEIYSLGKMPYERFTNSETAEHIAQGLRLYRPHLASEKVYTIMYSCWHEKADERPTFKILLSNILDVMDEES
Summary of the method: (§5)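 ADP-Glo luminescent assay run at compound concentrations of 0.1, 1, 10, 100 and 1000 nM. The kinase reaction ran in 1× kinase buffer for 60 min at room temperature. ADP-Glo reagent was then added to stop the reaction and deplete ATP (40 min, RT), followed by detection reagent (30 min, RT) and a luminescence read. IC50s came from curve fitting; means of three experiments.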

[16] = target: T1, Tyrosine-protein kinase JAK3 (Homo sapiens, UniProt P52333); assay: Inhibition of recombinant human N-terminal GST-tagged JAK3 (781 to end residues) expressed in baculovirus infected Sf9 cells using poly (Glu,Tyr) 4:1 as substrate incubated for 60 mins in presence of ATP by ADP-Glo kinase assay; summary of the method: as §5
T1 sequence (P52333 whole entry): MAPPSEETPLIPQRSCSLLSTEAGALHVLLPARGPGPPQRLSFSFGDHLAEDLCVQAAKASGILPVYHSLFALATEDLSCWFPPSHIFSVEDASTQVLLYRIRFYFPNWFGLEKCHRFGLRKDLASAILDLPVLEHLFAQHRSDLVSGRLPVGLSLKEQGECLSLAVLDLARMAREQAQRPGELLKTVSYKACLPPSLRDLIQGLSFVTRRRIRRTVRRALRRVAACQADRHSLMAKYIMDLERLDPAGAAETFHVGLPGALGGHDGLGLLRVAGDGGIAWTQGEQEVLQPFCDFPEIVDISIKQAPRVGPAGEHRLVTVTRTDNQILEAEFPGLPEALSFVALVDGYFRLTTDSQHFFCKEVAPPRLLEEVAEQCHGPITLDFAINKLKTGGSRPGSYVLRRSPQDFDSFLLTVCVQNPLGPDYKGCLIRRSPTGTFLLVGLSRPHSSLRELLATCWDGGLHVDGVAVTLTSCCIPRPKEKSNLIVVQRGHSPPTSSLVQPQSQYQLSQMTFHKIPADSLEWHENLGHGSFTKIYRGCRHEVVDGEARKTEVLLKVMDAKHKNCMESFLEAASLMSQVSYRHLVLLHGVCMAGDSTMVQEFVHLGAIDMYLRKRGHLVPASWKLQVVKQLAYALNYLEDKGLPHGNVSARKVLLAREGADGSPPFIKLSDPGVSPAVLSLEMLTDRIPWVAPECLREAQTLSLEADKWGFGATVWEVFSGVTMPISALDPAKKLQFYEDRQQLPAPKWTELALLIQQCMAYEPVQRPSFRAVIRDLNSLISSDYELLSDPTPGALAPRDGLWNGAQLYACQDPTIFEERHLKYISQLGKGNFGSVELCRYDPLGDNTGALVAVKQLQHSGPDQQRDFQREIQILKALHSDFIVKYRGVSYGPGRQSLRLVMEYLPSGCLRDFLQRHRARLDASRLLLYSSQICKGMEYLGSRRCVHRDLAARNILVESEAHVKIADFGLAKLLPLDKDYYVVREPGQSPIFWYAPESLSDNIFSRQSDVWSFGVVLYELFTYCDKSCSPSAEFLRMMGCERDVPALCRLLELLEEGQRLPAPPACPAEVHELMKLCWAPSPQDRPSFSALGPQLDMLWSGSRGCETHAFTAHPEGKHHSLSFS

Mus musculus [17] = assay: Antifibrotic activity against bleomycin-induced pulmonary fibrosis C57BL/6J mouse model assessed as reduction in IL17A expression in plasma at 60 mg/kg, po administered via gavage qd for 14 days at 3 days post bleomycin challenge by FACSCalibur flow cytometry; type: functional, organism-based; summary of the method: as §1
Mus musculus [18] = assay: Antifibrotic activity against bleomycin-induced pulmonary fibrosis C57BL/6J mouse model assessed as reduction in TNF-alpha expression in plasma at 60 mg/kg, po administered via gavage qd for 14 days at 3 days post bleomycin challenge by FACSCalibur flow cytometry; type: functional, organism-based; summary of the method: as §1
Mus musculus [19] = assay: Antifibrotic activity against bleomycin-induced pulmonary fibrosis C57BL/6J mouse model assessed as reduction in lung coefficient at 60 mg/kg, po administered via gavage qd for 14 days at 3 days post bleomycin challenge; type: functional, organism-based; summary of the method: as §2
Mus musculus [20] = assay: Antifibrotic activity against bleomycin-induced pulmonary fibrosis C57BL/6J mouse model assessed as reduction in IL6 expression in plasma at 60 mg/kg, po administered via gavage qd for 14 days at 3 days post bleomycin challenge by FACSCalibur flow cytometry; type: functional, organism-based; summary of the method: as §1
Mus musculus [21] = assay: Antifibrotic activity against bleomycin-induced pulmonary fibrosis C57BL/6J mouse model assessed as reduction in collagen deposition in lungs at 60 mg/kg, po administered via gavage qd for 14 days at 3 days post bleomycin challenge by Masson's Trichrome staining analysis; type: functional, organism-based
Summary of the method: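 Female C57BL/6J mice received 33 μg intratracheal bleomycin, then once-daily gavage for 14 days from day 3 (1.4% DMSO saline vehicle; n=8). Lungs were fixed in formalin for 24 h and paraffin-embedded. 5 μm sections were stained with Masson's trichrome and viewed by light microscopy at 200×.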

Mus musculus [22] = assay: Antifibrotic activity against bleomycin-induced pulmonary fibrosis C57BL/6J mouse model assessed as reduction in alveolar septal swelling at 30 to 60 mg/kg, po administered via gavage qd for 14 days at 3 days post bleomycin challenge by hematoxylin and eosin staining based light microscopic analysis; type: functional, organism-based; summary of the method: as §3
Mus musculus [23] = assay: Antifibrotic activity against po dosed bleomycin-induced pulmonary fibrosis C57BL/6J mouse model assessed as reduction in alveolar septal swelling administered via gavage qd for 14 days at 3 days post bleomycin challenge by hematoxylin and eosin staining based light microscopic analysis; type: functional, organism-based; summary of the method: as §3
Mus musculus [24] = assay: Antifibrotic activity against bleomycin-induced pulmonary fibrosis C57BL/6J mouse model assessed as reduction in air-sacculitis at 30 to 60 mg/kg, po administered via gavage qd for 14 days at 3 days post bleomycin challenge by hematoxylin and eosin staining based light microscopic analysis; type: functional, organism-based; summary of the method: as §3

IC50 [15] [µM] | IC50 [16] [µM] | SMILES | Activity (Mus musculus [7]) | Activity (Mus musculus [8]) | Activity (Mus musculus [9]) | Activity (Mus musculus [10]) | Activity (Mus musculus [11]) | Activity (Mus musculus [12]) | Activity (Mus musculus [13]) | IC50 [14] [µM] | also measured
 |  | Cc1ccc(=O)n(-c2ccccc2)c1 |  |  |  |  |  |  |  |  | Activity (Mus musculus [1]): Active; Activity (Mus musculus [2]): Active; Activity (Mus musculus [3]): Active; Activity (Mus musculus [4]): Active; Activity (Mus musculus [5]): Active; Activity (Mus musculus [6]): Active
 |  | COC(=O)c1ccc2c(c1)NC(=O)/C2=C(\Nc1ccc(N(C)C(=O)CN2CCN(C)CC2)cc1)c1ccccc1 | Active | Active | Active | Active | Active | Active | Active |  | 
> 0.1 | 0.0594 | C=CC(=O)Nc1cccc(Nc2nc(Nc3ccc(CN4CCOCC4)cc3)nc3ccsc23)c1 |  |  |  |  |  |  |  | 8.27 | 
 |  | COc1cc2ncnc(Nc3ccc(F)c(Cl)c3)c2cc1OCCCN1CCOCC1 |  |  |  |  | Active | Active |  |  | Activity (Mus musculus [17]): Active; Activity (Mus musculus [18]): Active; Activity (Mus musculus [19]): Active; Activity (Mus musculus [20]): Active
> 0.1 | 0.0853 | C=CC(=O)Nc1cccc(Oc2nc(Nc3ccc(CN4CCOCC4)cc3)nc3ccsc23)c1 |  |  |  |  |  |  |  | 12.8 | 
≥ 0.0624 | 0.00138 | C=CC(=O)Nc1cccc(Oc2nc(Nc3ccc(OCCCN4CCOCC4)c(Cl)c3)nc3ccsc23)c1 | Active | Active | Active | Active | Active |  | Active | 39 | Activity (Mus musculus [21]): Active; Activity (Mus musculus [22]): Active; Activity (Mus musculus [23]): Dose-dependent effect; Activity (Mus musculus [24]): Active
